Source: ChEMBL document CHEMBL2176993, “Jatrophane diterpenes from Euphorbia mellifera and their activity as P-glycoprotein modulators on multidrug-resistant mouse lymphoma and human colon adenocarcinoma cells” (J Nat Prod, 2012)

Experiments:
COLO 320 [1] = assay: Induction of apoptosis in human COLO320 cells preincubated assessed as late apoptosis at 20 uM for 40 mins measured after 24 hrs using annexin V/propidium iodide staining by flow cytometry; assay type: functional
Summary of the method: (§1)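 COLO 320 MDR cells at 2 × 10^5/mL were exposed to agent for 40 min at 37 °C, with 1% DMSO as solvent control. Cells were then washed twice in PBS and cultured overnight at 37 °C, 5% CO2. After 24 h, supernatant and trypsin-detached cells were pooled and centrifuged. Staining used an annexin V-FITC/propidium iodide kit (rapid protocol), read immediately by flow cytometry.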

COLO 320 [2] = assay: Induction of apoptosis in human COLO320 cells preincubated assessed as early apoptosis at 20 uM for 40 mins measured after 24 hrs using annexin V/propidium iodide staining by flow cytometry; assay type: functional; summary of the method: as §1
[3] = target: T1, ATP-dependent translocase ABCB1 (Homo sapiens, UniProt P08183); assay: Inhibition of MDR1-mediated rhodamine 123 uptake expressed in human COLO320 cells assessed as fluorescence activity ratio at 20 ug/mL after 10 mins by flow cytometry relative to parent cells; assay type: cell-based; conditions: in the assay text read “20 uM” for “20 ug/mL”
T1 sequence (P08183 whole entry): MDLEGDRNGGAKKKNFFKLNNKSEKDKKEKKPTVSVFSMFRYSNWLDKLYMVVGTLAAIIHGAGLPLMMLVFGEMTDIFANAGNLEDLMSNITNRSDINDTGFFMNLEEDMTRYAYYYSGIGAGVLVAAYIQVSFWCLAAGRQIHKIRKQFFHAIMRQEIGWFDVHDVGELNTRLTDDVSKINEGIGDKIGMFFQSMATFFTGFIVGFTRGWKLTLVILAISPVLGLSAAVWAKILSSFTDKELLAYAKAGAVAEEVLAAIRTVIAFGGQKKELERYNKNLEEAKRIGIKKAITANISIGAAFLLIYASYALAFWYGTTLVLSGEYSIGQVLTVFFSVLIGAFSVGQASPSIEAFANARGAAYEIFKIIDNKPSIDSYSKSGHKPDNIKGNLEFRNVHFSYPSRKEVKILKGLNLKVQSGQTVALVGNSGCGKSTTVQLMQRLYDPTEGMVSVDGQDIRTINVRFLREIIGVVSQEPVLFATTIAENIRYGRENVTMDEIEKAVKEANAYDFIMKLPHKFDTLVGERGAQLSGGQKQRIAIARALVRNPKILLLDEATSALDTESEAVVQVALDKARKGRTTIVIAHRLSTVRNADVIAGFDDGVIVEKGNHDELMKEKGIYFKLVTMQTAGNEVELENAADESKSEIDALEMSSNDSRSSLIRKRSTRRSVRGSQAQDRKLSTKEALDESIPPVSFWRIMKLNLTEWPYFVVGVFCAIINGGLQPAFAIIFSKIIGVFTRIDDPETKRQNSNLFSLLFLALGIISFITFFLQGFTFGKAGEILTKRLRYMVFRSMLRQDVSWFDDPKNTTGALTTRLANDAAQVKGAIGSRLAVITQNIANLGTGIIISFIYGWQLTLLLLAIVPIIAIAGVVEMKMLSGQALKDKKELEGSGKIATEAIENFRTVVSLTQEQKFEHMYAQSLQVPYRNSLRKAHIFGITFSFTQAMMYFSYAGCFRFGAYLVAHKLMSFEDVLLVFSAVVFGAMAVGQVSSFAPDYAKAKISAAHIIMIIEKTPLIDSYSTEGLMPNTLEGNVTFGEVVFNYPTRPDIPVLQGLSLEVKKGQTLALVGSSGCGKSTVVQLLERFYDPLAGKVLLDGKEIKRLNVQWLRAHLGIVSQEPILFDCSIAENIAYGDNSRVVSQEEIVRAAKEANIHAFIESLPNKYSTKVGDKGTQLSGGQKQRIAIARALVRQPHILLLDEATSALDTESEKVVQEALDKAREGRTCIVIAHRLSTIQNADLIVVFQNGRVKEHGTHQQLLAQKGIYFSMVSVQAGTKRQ
Summary of the method: (§2)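 COLO 320 MDR cells (and COLO 205) were held at 1 × 10^6/mL in serum-free RPMI 1640 and given compound (2 or 20 μM) for 10 min at room temperature. […] Rhodamine-123 (5.2 μM final) followed for 20 min at 37 °C; cells were washed twice into PBS. FL-1 of 10 000 cells was read by flow cytometry. FAR was calculated from treated/untreated resistant versus sensitive cells.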

[4] = target: T1, ATP-dependent translocase ABCB1; assay: Inhibition of MDR1-mediated rhodamine 123 uptake expressed in human COLO320 cells assessed as fluorescence activity ratio at 2 ug/mL after 10 mins by flow cytometry relative to parent cells; assay type: cell-based; conditions: in the assay text read “2 uM” for “2 ug/mL”; summary of the method: as §2
[5] = target: T1, ATP-dependent translocase ABCB1; assay: Inhibition of MDR1-mediated rhodamine 123 uptake expressed in mouse L5178Y cells assessed as fluorescence activity ratio at 60 ug/mL after 10 mins by flow cytometry relative to parent cells; assay type: cell-based; conditions: in the assay text read “60 uM” for “60 ug/mL”
Summary of the method: (§3)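 Mouse L5178Y cells, parental and human MDR1-transfected (kept with 60 ng/mL colchicine), were held at 2 × 10^6/mL in serum-free McCoy's 5A and given compound (2, 6, 20, 60 μM) for 10 min at room temperature. […] Rhodamine-123 (5.2 μM final) followed for 20 min at 37 °C; cells were washed twice into PBS. FL-1 of 10 000 cells was read by flow cytometry. FAR = treated/untreated MDR versus PAR.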

[6] = target: T1, ATP-dependent translocase ABCB1; assay: Inhibition of MDR1-mediated rhodamine 123 uptake expressed in mouse L5178Y cells assessed as fluorescence activity ratio at 20 ug/mL after 10 mins by flow cytometry relative to parent cells; assay type: cell-based; conditions: in the assay text read “20 uM” for “20 ug/mL”; summary of the method: as §3
[7] = target: T1, ATP-dependent translocase ABCB1; assay: Inhibition of MDR1-mediated rhodamine 123 uptake expressed in mouse L5178Y cells assessed as fluorescence activity ratio at 2 ug/mL after 10 mins by flow cytometry relative to parent cells; assay type: cell-based; conditions: in the assay text read “2 uM” for “2 ug/mL”; summary of the method: as §3
[8] = Induction of cell death in human COLO320 cells preincubated at 20 uM for 40 mins measured after 24 hrs using annexin V/propidium iodide staining by flow cytometry; assay type: functional, COLO 320
Summary of the method: (§4)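 COLO 320 MDR cells in RPMI 1640 with 10% FBS, at 2 × 10^5/mL, were exposed for 40 min at 37 °C, with 1% DMSO as the solvent control. Cells were washed twice in PBS, then kept in medium overnight at 37 °C, 5% CO2. After 24 h, supernatant and trypsin-detached cells were pelleted and resuspended in PBS. Annexin V-FITC/PI quadrants were read by flow cytometry.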

[9] = target: T1, ATP-dependent translocase ABCB1; assay: Inhibition of MDR1-mediated rhodamine 123 uptake expressed in mouse L5178Y cells assessed as fluorescence activity ratio at 6 uM after 10 mins by flow cytometry relative to parent cells
COLO 320 [10] = assay: Induction of apoptosis in human COLO320 cells preincubated assessed as late apoptosis at 200 uM for 40 mins measured after 24 hrs using annexin V/propidium iodide staining by flow cytometry; assay type: functional; summary of the method: as §1
COLO 320 [11] = assay: Induction of apoptosis in human COLO320 cells preincubated assessed as early apoptosis at 200 uM for 40 mins measured after 24 hrs using annexin V/propidium iodide staining by flow cytometry; assay type: functional; summary of the method: as §1
[12] = Induction of cell death in human COLO320 cells preincubated at 200 uM for 40 mins measured after 24 hrs using annexin V/propidium iodide staining by flow cytometry; assay type: functional, COLO 320; summary of the method: as §4
[13] = target: T1, ATP-dependent translocase ABCB1; assay: Inhibition of MDR1-mediated rhodamine 123 uptake expressed in mouse L5178Y cells assessed as fluorescence activity ratio at 2 uM after 10 mins by flow cytometry relative to parent cells
[14] = target: T1, ATP-dependent translocase ABCB1; assay: Inhibition of MDR1-mediated rhodamine 123 uptake expressed in human COLO320 cells assessed as fluorescence activity ratio at 2 uM after 10 mins by flow cytometry relative to parent cells

SMILES | Activity (COLO 320 [1]) [%] | Activity (COLO 320 [2]) [%] | Ratio [3] | Ratio [4] | Ratio [5] | Ratio [6] | Ratio [7] | Activity [8] [%] | Ratio [9] | Activity (COLO 320 [10]) [%] | Activity (COLO 320 [11]) [%] | Activity [12] [%] | Ratio [13] | Ratio [14]
CC(=O)O[C@@H]1[C@@H](OC(C)=O)C(C)(C)/C=C/[C@H](C)C(=O)[C@@]2(OC(C)=O)C[C@@H](C)[C@H](OC(=O)c3ccccc3)/C2=C/[C@](C)(O)[C@H]1OC(C)=O | 4.6 | 4.4 | 3 | 0.7 | 43.4 | 10.1 | 0.9 | 0.9 | 1.4 |  |  |  |  | 
c1ccc2c(c1)Nc1c(ccc3ccccc13)S2 |  |  |  |  |  |  |  |  |  | 58.56 | 17.55 | 3.24 |  | 
CC(=O)O[C@H]1[C@H](OC(C)=O)/C(C)=C\[C@H]2[C@@H](OC(=O)c3ccccc3)[C@H](C)C[C@]2(O)C(=O)[C@@H](C)/C=C/C(C)(C)[C@@H]1OC(C)=O (relative stereo) [EUPHOMELLIFERINE] | 4.97 | 6.72 | 5.1 | 1.1 | 72.9 | 12.1 | 1.1 | 0.74 | 2.9 |  |  |  |  | 
CC(=O)O[C@H]1[C@H](OC(C)=O)/C(C)=C\[C@H]2[C@@H](OC(=O)c3ccccc3)[C@@H](C)C[C@]2(O)[C@@H](OC(C)=O)[C@@H](C)/C=C/C(C)(C)[C@@H]1OC(C)=O (relative stereo) [EUPHOMELLIFERENE B] | 4.93 | 3 | 2.8 | 0.8 | 36.1 | 1.6 | 1.1 | 1.11 | 1.4 |  |  |  |  | 
CC(=O)O[C@H]1[C@H](OC(C)=O)/C(C)=C\[C@H]2[C@@H](OC(=O)c3ccccc3)[C@@H](C)C[C@]2(OC(C)=O)[C@@H](OC(C)=O)[C@@H](C)/C=C/C(C)(C)[C@@H]1OC(C)=O (relative stereo) [EUPHOMELLIFERENE A] | 7.7 | 5.39 | 5.5 |  | 82.2 | 23.1 |  | 1.11 | 12.4 |  |  |  | 1.2 | 2
